NR3A LBD binder = binders of NR3A ligand-binding domain, primary screen, biophysical, differential scanning fluorimetry, uHTS | Glutamate receptor ionotropic, NMDA 3A (GRIN3A) ligand-binding domain | NR3A LBD differential scanning fluorimetry, Tm shift; 0% = protein alone, 100% = glycine-bound protein | Tm shift relative to glycine control, % at 25 µM | 340,000 tested, 2.5% active | AID 1259313, 2017;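 active = melting temperature shift of at least 10% of the positive control shift, at one fixed dose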
pPAFAH inh = pPAFAH enzyme inhibitors, primary screen, biochemical, fluorescence polarization, human; 330,000 tested, 1.5% active; Platelet-activating factor acetylhydrolase (Homo sapiens), Q13093; inhibition, % at 3.39 µM; recombinant pPAFAH, FP-rhodamine probe fluorescence polarization;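 active = inhibition above the mean inhibition across the screen plus 3 SD, cut at about 25% in these data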;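 also: inhibitors block binding of the rhodamine activity-based probe so polarization drops; 0% = enzyme with DMSO and 100% = wells lacking pPAFAH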
PAFAH1B3 inh = PAFAH1B3 enzyme inhibitors, primary screen, biochemical, fluorescence polarization, human. recombinant PAFAH1B3, FP-rhodamine probe. 340,000 tested, 0.28% active. Platelet-activating factor acetylhydrolase IB subunit alpha1 (Homo sapiens), Q15102. inhibition, % at 3.39 µM;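 active = inhibition above the screen-wide average of all tested compounds plus 3 SD, cut at about 25% in these data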;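 also: 0% = enzyme with DMSO only and 100% = wells lacking PAFAH1B3 protein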
Target sequence (Q15102 whole entry, looked up): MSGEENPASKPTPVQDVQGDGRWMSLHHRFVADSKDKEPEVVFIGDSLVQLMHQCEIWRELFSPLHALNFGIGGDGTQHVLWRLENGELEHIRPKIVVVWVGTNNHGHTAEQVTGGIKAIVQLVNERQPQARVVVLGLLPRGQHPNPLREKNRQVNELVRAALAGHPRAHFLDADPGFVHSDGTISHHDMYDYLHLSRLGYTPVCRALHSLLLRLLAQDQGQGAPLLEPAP
PAFAH1B2 FP inh = PAFAH1B2 enzyme inhibitors, primary screen, biochemical, fluorescence polarization, human | Platelet-activating factor acetylhydrolase IB subunit alpha2 (Homo sapiens), P68402 | recombinant PAFAH1B2, FP-rhodamine activity probe | inhibition, % at 3.39 µM | 340,000 tested, 1.2% active | AID 492953, 2010;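 active = inhibition above the mean of all tested compounds plus 3 SD, cut at about 24% in these data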;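 also: 0% = enzyme with DMSO and 100% = wells lacking PAFAH1B2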
PAFAH2 FP inh = PAFAH2 enzyme inhibitors, primary screen, biochemical, fluorescence polarization, human | Platelet-activating factor acetylhydrolase 2, cytoplasmic (Homo sapiens), Q99487 | recombinant PAFAH2, FP-rhodamine activity probe | inhibition, % at 3.39 µM | 340,000 tested, 0.99% active | AID 492956, 2010;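 active = inhibition above the mean over all tested compounds plus 3 SD, cut at about 30% in these data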;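 also: inhibitors block probe labeling of enzyme so polarization drops; 0% = enzyme with DMSO and 100% = wells lacking PAFAH2 protein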
UCH37 inh = inhibitors of human UCH37 deubiquitinase, primary screen, biochemical, Ub-AMC cleavage, fluorescence; Ubiquitin carboxyl-terminal hydrolase isozyme L5 (Homo sapiens), Q9Y5K5; purified proteasome/UCH37; inhibition, % (no concentration beside the values); 330,000 tested, 0.33% active;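 active = mean inhibition over replicate wells above about 20%, limit read from the data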;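 also: 0% = compound-free wells with enzyme and 100% = wells lacking proteasome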
Target sequence (Q9Y5K5 whole entry, looked up): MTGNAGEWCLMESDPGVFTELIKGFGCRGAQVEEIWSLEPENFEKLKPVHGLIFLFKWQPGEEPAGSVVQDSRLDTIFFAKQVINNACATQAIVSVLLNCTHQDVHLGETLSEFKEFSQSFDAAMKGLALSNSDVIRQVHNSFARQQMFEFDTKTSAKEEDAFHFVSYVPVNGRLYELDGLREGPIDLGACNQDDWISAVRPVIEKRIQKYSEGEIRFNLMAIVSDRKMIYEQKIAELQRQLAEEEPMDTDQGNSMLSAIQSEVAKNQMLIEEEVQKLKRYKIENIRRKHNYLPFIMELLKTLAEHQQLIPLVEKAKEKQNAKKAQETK
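system = Proteasome-associated human UCH37 deubiquitinase | amount = 0.15 nM proteasome as dispensed | medium = pH 7.4 Tris-HCl (50 mM) with ovalbumin, ATP-MgCl2, DTT | incubation = 30 min preincubation with enzyme, 25 min cleavage at room temperature | detection = AMC fluorescence 355/460 nm | read-out basis = percent inhibition | controls = no-proteasome and no-compound wells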
* marks the source's active call; other numbers are inactive results; . = no result given. Shown are actives, neighbours in structure and some others; about 4.8% of the full set was active somewhere.

SMILES	NR3A LBD binder	pPAFAH inh	PAFAH1B3 inh	PAFAH1B2 FP inh	PAFAH2 FP inh	UCH37 inh
Cc1cc2cc(C(c3nnnn3Cc3ccco3)N3CCc4ccccc43)c(=O)[nH]c2cc1C (centres undefined)	-6	30*	7	3	11	-90
CCCc1cc(=O)[nH]c(Nc2ccc(N3CCCCC3)cc2)n1	-1	8	8	4	7	6
CC(=NNC(=O)c1ccccc1)c1cccc(Br)c1	.	.	.	.	.	-1
O=C(COC(=O)c1cc[n+]([O-])cc1)Nc1ccc(SC(F)F)cc1	-3	10	-10	-2	-5	1
CN1C(=O)/C(=C/c2ccc(C(=O)Nc3ccc(O)cc3C(=O)O)cc2)SC1=S	-2	30*	15	7	2	9
Cc1nc(-c2ccc(C(=O)Nc3ccc(F)cc3)cc2)cs1	11*	-1	12	1	7	7
N=C1/C(=C\c2coc3ccc(O)cc3c2=O)C(=O)N=C2SC=CN12	-5	26*	-2	-2	-6	9
O=C(O)c1nc(Cl)c(Cl)c(NN=Cc2ccccc2C(F)(F)F)c1Cl	.	.	.	.	.	13
COc1ccc(COC(=O)NN=C(C)CC(=O)Nc2ccc(Cl)cc2)cc1	.	.	.	.	.	5
CCN1C(=O)/C(=C2\SC(=S)N(NC(=O)c3ccccc3O)C2=O)c2ccccc21	14*	7	11	8	19	3
COc1ccc(CCn2c(=N)c(C(=O)NCCN3CCOCC3)cc3c(=O)n4ccccc4nc32)cc1OC	15*	5	5	2	9	5
CCCc1cc(=O)n2[nH]c(-c3ccc(Cl)cc3)cc2n1	1	13	0	9	13	-8
CC(C)/C(C=O)=C(\NC1CCCCC1)c1ccccc1	.	.	.	.	.	4
COC(=O)CCC(=O)OC1(C)C(=O)C2=CN(Cc3ccco3)C(c3ccc(OC)cc3)=CC2=C(Br)C1=O (centres undefined)	.	25*	.	.	.	.
CN(Cc1ccc(F)cc1)C(=O)c1cccc(OCc2ccccc2)c1	-1	7	-1	15	17	5
COc1ccc(N2C(=O)/C(=C/N(C)C)NC2=S)cc1	-2	-3	2	9	0	23*
CCCC(C)C(=O)Nc1nc(C)c(-c2csc(Nc3cc(OC)ccc3OC)n2)s1 (centres undefined)	-3	28*	9	5	-5	7
CC(CCC(=O)O)(c1ccc(O)cc1)c1ccc(O)cc1	0	-2	11	25*	1	-1
COc1ccccc1C=NNC(=O)c1ccc(NC(=O)c2cccc([N+](=O)[O-])c2)cc1	.	.	.	.	.	4
C=CCn1c(N)c(C(=O)OC(C)CC)c2nc3ccccc3nc21 (centres undefined)	-1	.	5	-1	-8	-398
COc1ccc(C(=O)NN=C/C(C)=C/c2ccccc2)cc1OC	.	.	.	.	.	8
NC(=NOC(=O)C1CC1)c1ccc([N+](=O)[O-])s1	.	.	.	.	.	8
CC(C)CC(=O)N1CC=CC[C@@H](c2ccc(Cl)cc2)N(Cc2ccc(Cl)cc2)C(=O)[C@@H]1Cc1ccccc1	12*	.	-1	0	-1	5
Nc1ccc(N2CCN(C(=O)c3cccs3)CC2)cc1	-1	32*	4	1	8	-2
O=C(CC1S/C(=N/N=Cc2ccco2)NC1=O)Nc1ccccc1 (centres undefined)	.	.	.	.	.	6
SMILES	NR3A LBD binder	pPAFAH inh	PAFAH1B3 inh	PAFAH1B2 FP inh	PAFAH2 FP inh	UCH37 inh
CC(Oc1ccc(Br)cc1)C(=O)Nc1ccc(S(=O)(=O)Nc2nccs2)cc1 (centres undefined)	3	7	5	28*	1	2
CCOc1cc(C(=O)NN=C/C(Br)=C/c2ccccc2)cc(OCC)c1OCC	.	.	.	.	.	7
O=C(O)C(c1ccccc1)N1C(=O)/C(=C\c2ccc(O)c(O)c2)SC1=S (centres undefined)	-5	30*	0	-80	-11	11
CC(=NNC(=S)NC1CCCCC1)c1ccc(C#N)cc1	.	.	.	.	.	6
On1onc2c3cc(-c4ccccc4)nc3ccc21	37*	19	19	7	9	6
O=C(O)c1ccc(NN=Cc2ccc(-c3cccc(Cl)c3)o2)cc1	.	.	.	.	.	-56
CC(CC(=O)NCc1ccco1)=NNC(=O)COc1ccc(Cl)cc1Cl	.	.	.	.	.	5
CC(=NNC(N)=S)c1ccc(Cl)s1	.	.	.	.	.	8
Cc1ccc(NS(=O)(=O)c2cc(Br)cnc2N)c(Cl)c1	-7	-6	11	1	4	5
Cc1ccc(/C=C2\C(=N)N3N=C(CC(=O)N4CCOCC4)SC3=NC2=O)o1	-3	11	12	0	11	18
O=C(Nc1ccccc1)Nc1nnc(Cc2ccc([N+](=O)[O-])cc2)s1	16*	-4	3	-3	-5	2
Cc1cc(C(=O)CN2C(=O)c3ccccc3C2=O)c(C)n1C1CC1	17*	5	-1	4	2	3
CNc1cc(C)nc(-n2nc(C)cc2C)n1	11*	5	8	3	0	1
O=C(OCC(=O)C12CC3CC(CC(C3)C1)C2)c1ccc(O)cc1	1	3	1	26*	84*	2
Cn1cc(C(=O)NN=Cc2cccs2)c2ccccc21	.	.	.	.	.	11
CCC(=O)Nc1ccc2nc3c(=O)[nH]c(=S)[nH]c3nc2c1	-1	26*	12	7	13	6
O=C(COC(=O)c1cccc(Cl)c1Cl)NCc1cccs1	2	33*	8	3	33*	2
Cc1ccc(N2CCN(N=Cc3cccs3)CC2)cc1	.	.	.	.	.	1
CCCCNC(=S)N(C)N=Cc1sc(N2CCCCC2)nc1-c1cccs1	.	.	.	.	.	1
CCCCOc1ccc(-c2nnn(CC(=O)NCCc3c[nH]c4ccccc34)n2)cc1	17*	10	10	-3	5	0
Cc1[nH]c2ccccc2c1C(=O)/C=C\c1ccccc1Cl	11*	3	5	-1	-13	2
CC(C)(C)NCC(=O)NN=Cc1ccc(OCc2ccccc2)cc1	.	.	.	.	.	5
COc1ccc(NC(=O)CC(C)=NNC(=O)c2ccncc2)c([N+](=O)[O-])c1	.	.	.	.	.	3
CC(=NNC(=O)C1=NNC(=O)C1C)c1cccs1 (centres undefined)	.	.	.	.	.	7
N#CCc1ccc(NC(=O)Nc2cccc(Cl)c2)cc1	26*	-7	4	1	-12	.
